According to ChEMBL document CHEMBL1157945, “Bioactive secolignans from Peperomia dindygulensis” (J Nat Prod, 2006):

Legend:
A549 [1] = test: Cytotoxicity against human A549 cells after 24 hrs by MTT assay; type: functional, cell-based; conditions: A549, 24 h
In short: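 A549 cells in RPMI 1640 with 10% FBS were exposed to serial dilutions of compound for 24 h. Viability read by MTT absorbance: % = (experimental − background)/(control − background) ×100. IC50 taken from viability data.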

[2] = Reversal of multidrug resistance in human AD10 cells assessed as increase in calcein accumulation at 25 ug/ml relative to control; type: functional
In short: (§1)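 Multidrug-resistant ovarian A2780 subline AD10, kept in RPMI-1640 with 10% FBS and 80 µg/mL kanamycin. Intracellular accumulation of the fluorescent efflux probe calcein AM measured with test compounds at 0.25, 2.5 and 25 µg/mL; verapamil as reference. Values given relative to untreated control or to verapamil; means of triplicates.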

WI-38 VA13 = test: Cytotoxicity against human VA13 cells; type: functional, cell-based
In short: (§2)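 Growth inhibition in WI-38 fibroblasts (Eagle's MEM), VA-13 (RITC 80-7) and HepG2 (D-MEM) lines, each medium with 10% FBS and 80 µg/mL kanamycin.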

[3] = Reversal of multidrug resistance in human AD10 cells assessed as increase in calcein accumulation at 2.5 ug/ml relative to verapamil; type: functional; in short: as §1
[4] = Reversal of multidrug resistance in human AD10 cells assessed as increase in calcein accumulation at 0.25 ug/ml relative to control; type: functional; in short: as §1
A549 [5] = test: Antiinflammatory activity in human A549 cells assessed as inhibition of TNF-alpha-induced ICAM1 induction incubated for 1 hr prior to TNFalpha challenge measured after 6 hrs; type: functional, cell-based
In short: (§3)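 A549 cells grown in RPMI 1640 with 10% FBS and penicillin-streptomycin. Pretreated with serially varied compound concentrations for 1 h, then stimulated with IL-1α or TNF-α for 6 h. Cell-surface ICAM-1 detected with mouse anti-human ICAM-1 antibody plus peroxidase-conjugated goat anti-mouse IgG, read as absorbance. Expression as % of control = (sample+cytokine − no cytokine)/(cytokine − no cytokine) ×100; IC50 derived from this.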

[6] = Reversal of multidrug resistance in human AD10 cells assessed as increase in calcein accumulation at 25 ug/ml relative to verapamil; type: functional; in short: as §1
[7] = Cytotoxicity against human WI38 cells; type: cell-based; conditions: WI-38; in short: as §2
[8] = Reversal of multidrug resistance in human AD10 cells assessed as increase in calcein accumulation at 2.5 ug/ml relative to control; type: functional; in short: as §1
HepG2 = test: Cytotoxicity against human HepG2 cells; type: functional, cell-based; in short: as §2
[9] = Reversal of multidrug resistance in human AD10 cells assessed as increase in calcein accumulation at 0.25 ug/ml relative to verapamil; type: functional; in short: as §1
A549 [10] = test: Antiinflammatory activity in human A549 cells assessed as inhibition of IL1alpha -induced ICAM1 induction incubated for 1 hr prior to IL1alpha challenge measured after 6 hrs; type: functional, cell-based; in short: as §3

SMILES: C=C1C(=O)OC[C@H]1C(c1cc(OC)c(O)c(OC)c1)c1cc(OC)c2c(c1)OCO2 (some centres not stated)
- IC50 (A549 [1]): 84.7 µM
- Activity [2]: 125%
- IC50 (WI-38 VA13): 13.5 µM
- Activity [3]: 85%
- Activity [4]: 104%
- IC50 (A549 [5]): 3.16 µM
- Activity [6]: 83%
- IC50 [7]: 20.9 µM
- Activity [8]: 98%
- IC50 (HepG2): 22.3 µM
- Activity [9]: 98%
- IC50 (A549 [10]): 4.23 µM

SMILES: COc1cc(C(c2cc(OC)c3c(c2)OCO3)[C@@H]2CO[C@@H](O)[C@@H]2C)cc2c1OCO2
- Activity [2]: 107%
- IC50 (WI-38 VA13): 138 µM
- Activity [3]: 90%
- Activity [4]: 99%
- Activity [6]: 71%
- IC50 [7]: 142 µM
- Activity [8]: 104%
- IC50 (HepG2): 140 µM
- Activity [9]: 93%

SMILES: COc1cc(C(c2cc(OC)c3c(c2)OCO3)[C@@H]2COC(=O)[C@H]2C)cc(OC)c1O (some centres not stated)
- Activity [2]: 107%
- IC50 (WI-38 VA13): 112 µM
- Activity [3]: 90%
- Activity [4]: 99%
- Activity [6]: 71%
- IC50 [7]: 174 µM
- Activity [8]: 104%
- IC50 (HepG2): 159 µM
- Activity [9]: 93%

SMILES: COc1cc(C(c2cc(OC)c3c(c2)OCO3)[C@@H]2COC(=O)[C@@H]2CO)cc(OC)c1OC (some centres not stated)
- Activity [2]: 125%
- IC50 (WI-38 VA13): > 224 µM
- Activity [3]: 94%
- Activity [4]: 105%
- Activity [6]: 83%
- IC50 [7]: > 224 µM
- Activity [8]: 109%
- IC50 (HepG2): > 224 µM
- Activity [9]: 98%

SMILES: COc1cc(C(c2cc(OC)c(OC)c(OC)c2)[C@@H]2COC(=O)[C@H]2C)cc(O)c1OC (some centres not stated)
- IC50 (A549 [1]): > 316 µM
- Activity [2]: 105%
- IC50 (WI-38 VA13): > 231 µM
- Activity [3]: 90%
- Activity [4]: 101%
- IC50 (A549 [5]): 59.9 µM
- Activity [6]: 70%
- IC50 [7]: > 231 µM
- Activity [8]: 104%
- IC50 (HepG2): > 231 µM
- Activity [9]: 95%
- IC50 (A549 [10]): 119 µM

SMILES: COc1cc(C(c2cc(OC)c(OC)c(OC)c2)[C@@H]2COC(=O)[C@H]2C)cc(OC)c1O (some centres not stated)
- IC50 (A549 [1]): > 316 µM
- Activity [2]: 103%
- IC50 (WI-38 VA13): 151 µM
- Activity [3]: 82%
- Activity [4]: 96%
- IC50 (A549 [5]): 29 µM
- Activity [6]: 68%
- IC50 [7]: 184 µM
- Activity [8]: 95%
- IC50 (HepG2): 163 µM
- Activity [9]: 90%
- IC50 (A549 [10]): 44.3 µM

SMILES: COc1cc(C(c2cc(OC)c3c(c2)OCO3)[C@@H]2COC(=O)[C@@H]2CO)cc2c1OCO2
- IC50 (A549 [1]): > 316 µM
- Activity [2]: 105%
- IC50 (WI-38 VA13): 113 µM
- Activity [3]: 82%
- Activity [4]: 98%
- Activity [6]: 70%
- IC50 [7]: 12.8 µM
- Activity [8]: 95%
- IC50 (HepG2): 97.8 µM
- Activity [9]: 92%

SMILES: COc1ccc(CCN(C)CCCC(C#N)(c2ccc(OC)c(OC)c2)C(C)C)cc1OC (configuration not stated)
- Activity [2]: 150%
- Activity [4]: 106%
- Activity [8]: 116%

SMILES: COc1cc(C(c2cc(OC)c3c(c2)OCO3)[C@@H]2COC(=O)[C@@H]2COC(C)=O)cc(OC)c1O (single isomer, unassigned; (-))
- Activity [2]: 104%
- IC50 (WI-38 VA13): 15.2 µM
- Activity [3]: 89%
- Activity [4]: 108%
- Activity [6]: 69%
- IC50 [7]: 14.8 µM
- Activity [8]: 104%
- IC50 (HepG2): 75.9 µM
- Activity [9]: 101%

SMILES: COc1cccc2c1C(=O)c1c(O)c3c(c(O)c1C2=O)C[C@@](O)(C(=O)CO)C[C@@H]3O[C@H]1C[C@H](N)[C@H](O)[C@H](C)O1 (stereo in doubt) [DOXORUBICIN]
- IC50 (WI-38 VA13): 0.699 µM
- IC50 [7]: 1.21 µM
- IC50 (HepG2): 2.21 µM

SMILES: CC(=O)O[C@H]1C(=O)[C@@]2(C)[C@H]([C@H](OC(=O)c3ccccc3)[C@]3(O)C[C@H](OC(=O)[C@H](O)[C@@H](NC(=O)c4ccccc4)c4ccccc4)C(C)=C1C3(C)C)[C@]1(OC(C)=O)CO[C@@H]1C[C@@H]2O [PACLITAXEL]
- IC50 (WI-38 VA13): 0.0059 µM
- IC50 [7]: 0.0468 µM

SMILES: COc1cc(C(c2cc(OC)c3c(c2)OCO3)[C@@H]2COC(=O)[C@H]2C)cc2c1OCO2 [PEPEROMIN A]
- IC50 (A549 [1]): > 316 µM
- Activity [2]: 120%
- IC50 (WI-38 VA13): > 239 µM
- Activity [3]: 82%
- Activity [4]: 85%
- Activity [6]: 83%
- IC50 [7]: > 239 µM
- Activity [8]: 91%
- IC50 (HepG2): > 239 µM
- Activity [9]: 90%

SMILES: COc1cc([C@@H](c2cc(OC)c3c(c2)OCO3)[C@@H]2COC(=O)[C@H]2C)cc(OC)c1OC [PEPEROMIN B]
- IC50 (A549 [1]): > 316 µM
- Activity [2]: 121%
- IC50 (WI-38 VA13): 13.9 µM
- Activity [3]: 107%
- Activity [4]: 111%
- Activity [6]: 81%
- IC50 [7]: 9.06 µM
- Activity [8]: 104%
- IC50 (HepG2): 119 µM
- Activity [9]: 132%

SMILES: COc1cc(C(c2cc(OC)c(OC)c(OC)c2)[C@@H]2COC(=O)[C@H]2C)cc(OC)c1OC [PEPEROMIN C]
- IC50 (A549 [1]): > 316 µM
- Activity [2]: 138%
- IC50 (WI-38 VA13): 120 µM
- Activity [3]: 118%
- Activity [4]: 109%
- IC50 (A549 [5]): 125 µM
- Activity [6]: 92%
- IC50 [7]: 175 µM
- Activity [8]: 115%
- IC50 (HepG2): 189 µM
- Activity [9]: 130%
- IC50 (A549 [10]): 246 µM

SMILES: C=C1C(=O)OC[C@H]1C(c1cc(OC)c2c(c1)OCO2)c1cc(OC)c2c(c1)OCO2 [PEPEROMIN E]
- IC50 (A549 [1]): 78.9 µM
- Activity [2]: 132%
- IC50 (WI-38 VA13): 1.93 µM
- Activity [3]: 88%
- Activity [4]: 102%
- Activity [6]: 88%
- IC50 [7]: 1.21 µM
- Activity [8]: 102%
- IC50 (HepG2): 12.1 µM
- Activity [9]: 96%
